Laboratory results reported in ChEMBL document CHEMBL4373718, “Germacrane Sesquiterpenoids as a New Type of Anticardiac Fibrosis Agent Targeting Transforming Growth Factor β Type I Receptor” (J Med Chem, 2019).
The source made the active and inactive calls. No cut-off for these calls is given here.

Columns and labels:
[1] = Cytotoxicity against Sprague-Dawley rat cardiac fibroblasts assessed as reduction in cell viability at 25 uM measured after 48 hrs by MTT assay
Outline: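 Primary adult male SD rat cardiac fibroblasts at passages 2–4, 5000 cells per well. Treated for 48 h, then MTT (5 mg/mL) for 4 h. Formazan dissolved in DMSO and absorbance read at 570 nm. Triplicate wells, three independent experiments.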

[2] = biological target: T1, TGF-beta receptor type-1 (Rattus norvegicus) (UniProt P80204); experiment: Inhibition of TGFbeta1 receptor in TGFbeta1-stimulated Sprague-Dawley rat cardiac fibroblasts assessed as reduction in fibronectin expression measured after 12 hrs by Western blot analysis
T1 sequence (whole entry): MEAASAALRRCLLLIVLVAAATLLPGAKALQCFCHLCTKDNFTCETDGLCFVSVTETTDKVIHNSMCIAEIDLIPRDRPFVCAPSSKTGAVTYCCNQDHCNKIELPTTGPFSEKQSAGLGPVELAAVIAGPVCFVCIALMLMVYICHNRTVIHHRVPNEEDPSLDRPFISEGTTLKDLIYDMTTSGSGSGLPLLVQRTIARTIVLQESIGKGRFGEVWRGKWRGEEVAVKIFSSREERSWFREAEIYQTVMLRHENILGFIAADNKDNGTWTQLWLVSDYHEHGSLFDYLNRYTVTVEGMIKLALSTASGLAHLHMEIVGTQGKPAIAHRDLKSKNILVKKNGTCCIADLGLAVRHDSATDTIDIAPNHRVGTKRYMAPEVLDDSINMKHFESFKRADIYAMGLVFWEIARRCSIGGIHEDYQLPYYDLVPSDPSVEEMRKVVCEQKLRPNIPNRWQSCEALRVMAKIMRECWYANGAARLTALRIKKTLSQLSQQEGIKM
Outline: (§1)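 Primary rat cardiac fibroblasts (passages 2–4, 3×10^5 per well) treated with compound plus 10 ng/mL TGFβ1 for 12 h; tested at 2.5, 5 and 10 µM. Lysates run on 10% SDS-PAGE (30 µg protein), probed for FN, α-SMA and collagen I/III, and quantified by densitometry against GAPDH. N=3 independent experiments.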

[3] = biological target: T1, TGF-beta receptor type-1 (Rattus norvegicus); experiment: Inhibition of TGFbeta1 receptor in TGFbeta1-stimulated Sprague-Dawley rat cardiac fibroblasts assessed as reduction in collagen 1 expression measured after 12 hrs by Western blot analysis; outline: as §1
[4] = biological target: T1, TGF-beta receptor type-1 (Rattus norvegicus); experiment: Inhibition of TGFbeta1 receptor in TGFbeta1-stimulated Sprague-Dawley rat cardiac fibroblasts assessed as reduction in collagen 3 mRNA expression at 2.5 to 10 uM measured after 12 hrs by qRT-PCR analysis
Outline: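 Primary rat cardiac fibroblasts (3×10^5 per well) treated with compound plus 10 ng/mL TGFβ1 for 12 h. Total RNA extracted and target transcripts measured by SYBR Green qRT-PCR, normalized to GAPDH.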

[5] = Effect on total Smad3 expression in TGFbeta1-stimulated Sprague-Dawley rat cardiac fibroblasts at 10 uM measured after 5 to 30 mins by Western blot analysis; assay type: ADME
[6] = biological target: T1, TGF-beta receptor type-1 (Rattus norvegicus); experiment: Inhibition of TGFbeta1 receptor in TGFbeta1-stimulated Sprague-Dawley rat cardiac fibroblasts assessed as reduction in Smad2 nuclear translocation at 10 uM measured after 5 mins by DAPI staining-based laser confocal microscopic analysis
Outline: (§2)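 Primary rat cardiac fibroblasts treated with 10 µM compound plus 10 ng/mL TGFβ1 for 5 min. Fixed in 4% PFA, permeabilized with 0.1% Triton X-100, blocked with goat serum. Stained with anti-Smad2 or anti-Smad3 overnight at 4 °C, then Alexa 594 secondary and DAPI nuclear stain. Imaged by confocal microscopy.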

[7] = biological target: T1, TGF-beta receptor type-1 (Rattus norvegicus); experiment: Inhibition of TGFbeta1 receptor in TGFbeta1-stimulated Sprague-Dawley rat cardiac fibroblasts assessed as reduction in Smad3 nuclear translocation at 10 uM measured after 5 mins by DAPI staining-based laser confocal microscopic analysis; outline: as §2
[8] = biological target: TGF-beta receptor type-2 (Homo sapiens) (UniProt P37173); experiment: Inhibition of recombinant human N-terminal GST-tagged TGFbeta2 receptor (190 to end residues) expressed in baculovirus infected Sf9 insect cells up to 100 uM using MBP as substrate measured after 2 hrs by ADP-Glo assay
Outline: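 Recombinant human TβRII produced in Sf9 cells. Compound serially diluted from DMSO and incubated with enzyme, 50 µM ATP and 0.1 g/L MBP for 2 h at room temperature. Kinase activity read as ADP generated.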

[9] = system: Rattus norvegicus; experiment: Antifibrotic activity in abdominal aortic constriction Sprague-Dawley rat model of cardiac fibrosis assessed as decrease in heart collagen level at 5 mg/kg, ip administered once daily for 4 weeks measured post-last dose by Masson's trichrome staining-based histological analysis relative to control; assay type: functional; design: scale not given: the % may be the effect or the level left
Outline: (§3)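 Male SD rats (200–250 g) with abdominal aortic constriction (suture tied over a 21-G probe above the renal arteries), under pentobarbital 30 mg/kg ip. Dosed ip daily for 4 weeks. Vehicle was saline with 0.5% DMSO and 5% Kolliphor HS 15. Groups: sham, AAC, AAC+nifedipine 10 mg/kg, n=8 each. Formalin-fixed paraffin sections 4 µm thick; FN and α-SMA by immunohistochemistry, collagen by Masson's trichrome; stained area measured.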

[10] = system: Rattus norvegicus; experiment: Antifibrotic activity in abdominal aortic constriction Sprague-Dawley rat model of cardiac fibrosis assessed as decrease in heart alpha-SMA level at 5 mg/kg, ip administered once daily for 4 weeks measured post-last dose by immunohistochemical analysis relative to control; assay type: functional; design: scale not given: the % may be the effect or the level left; outline: as §3
[11] = system: Rattus norvegicus; experiment: Antifibrotic activity in abdominal aortic constriction Sprague-Dawley rat model of cardiac fibrosis assessed as down regulation of alpha-SMA expression in heart at 5 mg/kg, ip administered once daily for 4 weeks measured post-last dose by Western blot analysis; assay type: functional, organism-based
Outline: (§4)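 AAC rats dosed ip daily for 4 weeks, n=8 per group. Hearts homogenized in lysis buffer with protease and phosphatase inhibitors and spun at 12,000 rpm for 30 min at 4 °C. Nuclear and cytoplasmic fractions prepared with a kit. Protein measured by BCA; 30 µg run on 10% SDS-PAGE, transferred to PVDF and immunoblotted; bands quantified by densitometry.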

[12] = system: Rattus norvegicus; experiment: Antifibrotic activity in abdominal aortic constriction Sprague-Dawley rat model of cardiac fibrosis assessed as reduction in Smad2 phosphorylation in heart at 5 mg/kg, ip administered once daily for 4 weeks measured post-last dose by Western blot analysis; assay type: functional, organism-based; outline: as §4
[13] = system: Rattus norvegicus; experiment: Antifibrotic activity in abdominal aortic constriction Sprague-Dawley rat model of cardiac fibrosis assessed as reduction in Smad3 phosphorylation in heart at 5 mg/kg, ip administered once daily for 4 weeks measured post-last dose by immunohistochemical analysis; assay type: functional, organism-based
Outline: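 AAC rats dosed ip daily for 4 weeks, n=8 per group. Phospho-Smad2/3 stained by immunohistochemistry on 4 µm paraffin heart sections. Stained area summed over 6 fields per rat for statistics.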

[14] = system: Rattus norvegicus; experiment: Antifibrotic activity in abdominal aortic constriction Sprague-Dawley rat model of cardiac fibrosis assessed as systolic left ventricular anterior wall thickness at 5 mg/kg, ip administered once daily for 4 weeks measured post-last dose by echocardiography (reference value: 3.92 +/- 0.42 mm); assay type: functional
[15] = system: Rattus norvegicus; experiment: Antifibrotic activity in abdominal aortic constriction Sprague-Dawley rat model of cardiac fibrosis assessed as ejection fraction at 5 mg/kg, ip administered once daily for 4 weeks measured post-last dose by echocardiography (reference value: 79.59 +/- 3.13%); assay type: functional
[16] = system: Rattus norvegicus; experiment: Antifibrotic activity in abdominal aortic constriction Sprague-Dawley rat model of cardiac fibrosis assessed as fractional shortening at 5 mg/kg, ip administered once daily for 4 weeks measured post-last dose by echocardiography (reference value: 48.17 +/- 4.69%); assay type: functional

Chain of TGF-beta receptor type-2 (Homo sapiens) (P37173 whole entry): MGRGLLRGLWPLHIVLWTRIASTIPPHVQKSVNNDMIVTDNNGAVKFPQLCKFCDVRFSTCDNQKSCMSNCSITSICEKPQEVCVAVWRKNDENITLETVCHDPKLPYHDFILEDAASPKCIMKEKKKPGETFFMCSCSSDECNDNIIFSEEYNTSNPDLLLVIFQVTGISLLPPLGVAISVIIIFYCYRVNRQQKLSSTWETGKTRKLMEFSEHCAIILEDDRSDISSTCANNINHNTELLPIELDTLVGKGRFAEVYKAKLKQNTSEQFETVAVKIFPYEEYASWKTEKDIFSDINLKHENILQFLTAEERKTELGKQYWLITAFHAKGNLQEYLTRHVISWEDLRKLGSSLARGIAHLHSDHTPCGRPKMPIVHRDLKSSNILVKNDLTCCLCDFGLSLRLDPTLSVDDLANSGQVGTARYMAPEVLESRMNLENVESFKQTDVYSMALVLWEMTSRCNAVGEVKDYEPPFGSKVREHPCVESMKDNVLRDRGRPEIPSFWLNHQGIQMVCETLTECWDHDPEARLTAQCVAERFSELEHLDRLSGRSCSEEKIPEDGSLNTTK

inhibition [2]: Dose-dependent effect
inhibition [3]: Dose-dependent effect
inhibition [4]: Active
inhibition [6]: Active
inhibition [7]: Active
inhibition [8]: inactive
Structure (SMILES): C=C(C)[C@@H]1C/C=C(\C)C(=O)CCC2=C[C@@H]1OC2=O
Activity [1]: Non-Toxic
Activity [5]: Non-Toxic
Activity [9]: 65.6%
Activity [10]: 88.8%
Activity [11]: Active
Activity [12]: Active
Activity [13]: Active
Activity [14]: 3.46 mm
Activity [15]: 71.38%
Activity [16]: 42.54%
